{"source": "ChEMBL document CHEMBL1129260", "about": "“Evaluation of the stability and animal biodistribution of gadolinium (III) benzylamine-derivatized diethylenetriaminepentaacetic acid” (J Med Chem, 1996)", "conditions_in_all_cases": "in vivo", "key": {"Rattus norvegicus [1]": {"organism": "Rattus norvegicus", "assay": "Biodistribution of In-LDTA (conjugated with galactose BSA)protein using [111In]- in mature female Sprague-Dawley rat bone after injecting for 1 hour.", "type": "ADME, organism-based, Bone element", "in_short": "(§1)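 SCN-LDTPA was coupled (pH 9 bicine, 24 h, RT) to BSA, mannosylated BSA or galactosylated BSA and FPLC-purified. The conjugate (400 μg) was labeled with 340 μCi 111In acetate at pH 5.5 for 45 min and gel-filtered. Mature female Sprague-Dawley rats received 19 μg of conjugate; four rats per time point. Blood, liver, bone, kidney and colon were taken and reported as %ID/organ.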"}, "Rattus norvegicus [2]": {"organism": "Rattus norvegicus", "assay": "Biodistribution of Gd-DTA (conjugated with BSA)protein using [111In]- in mature female Sprague-Dawley rat bone marrow after injecting for 1 hour.", "type": "ADME, organism-based"}, "Rattus norvegicus [3]": {"organism": "Rattus norvegicus", "assay": "Biodistribution of In-LDTA (conjugated with galactose BSA)protein using [111In]- in mature female Sprague-Dawley rat blood after injecting for 48 hour.", "type": "ADME, organism-based", "in_short": "as §1"}, "Rattus norvegicus [4]": {"organism": "Rattus norvegicus", "assay": "Biodistribution of In-LDTA (conjugated with mannoseBSA) protein using [111In]- in mature female Sprague-Dawley rat liver after injecting for 48 hr.", "type": "ADME, organism-based", "in_short": "as §1"}, "Rattus norvegicus [5]": {"organism": "Rattus norvegicus", "assay": "Biodistribution of Gd-DTA (conjugated with BSA)protein using [111In]- in mature female Sprague-Dawley rat blood after injecting for 96 hour.", "type": "ADME, organism-based"}, "Rattus norvegicus [6]": {"organism": "Rattus norvegicus", "assay": "Biodistribution of Gd-LDTA (conjugated with galactose BSA) protein using [111In]- in mature female Sprague-Dawley rat blood after injecting for 1 hour.", "type": "ADME, organism-based", "in_short": "(§2)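 Conjugate of SCN-LDTPA with BSA, mannosylated BSA or galactosylated BSA (10 equiv chelate, pH 9 bicine, RT 24 h; FPLC-purified) was labelled with 340 μCi 111In acetate at pH 5.5 for 45 min. It was then gel-filtered (Biospin-6) and checked for purity by FPLC. Mature female Sprague-Dawley rats received 19 μg of conjugate. Four rats per time point (1, 4, 24, 48 h) were killed; blood, liver, bone, kidney and colon were taken and %ID/organ was calculated.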"}, "Rattus norvegicus [7]": {"organism": "Rattus norvegicus", "assay": "Biodistribution of Gd-DTA (conjugated with BSA)protein using [153Gd]- in mature female Sprague-Dawley rat bone marrow after injecting for 48 hour."}, "Rattus norvegicus [8]": {"organism": "Rattus norvegicus", "assay": "Biodistribution of Gd-LDTA (conjugated with galactose BSA) protein using [111In]- in mature female Sprague-Dawley rat kidney after injecting for 4 hour.", "type": "ADME, organism-based", "in_short": "as §2"}, "Rattus norvegicus [9]": {"organism": "Rattus norvegicus", "assay": "Biodistribution of In-LDTA (conjugated with BSA)protein using [111In]- in mature female Sprague-Dawley rat colon after injecting for 48 hr.", "type": "ADME, organism-based", "in_short": "as §1"}, "Rattus norvegicus [10]": {"organism": "Rattus norvegicus", "assay": "Biodistribution of Gd-LDTA (conjugated with galactose BSA) protein using [111In]- in mature female Sprague-Dawley rat liver after injecting for 4 hour.", "type": "ADME, organism-based", "in_short": "as §2"}, "Rattus norvegicus [11]": {"organism": "Rattus norvegicus", "assay": "Biodistribution of Gd-DTA (conjugated with BSA)protein using [111In]- in mature female Sprague-Dawley rat bone after injecting for 4 hour.", "type": "ADME, organism-based, Bone element", "in_short": "as §2"}, "Rattus norvegicus [12]": {"organism": "Rattus norvegicus", "assay": "Biodistribution of Gd-LDTA (conjugated with mannose BSA) protein using [111In]- in mature female Sprague-Dawley rat bone marrow after injecting for 48 hour.", "type": "ADME, organism-based"}, "Rattus norvegicus [13]": {"organism": "Rattus norvegicus", "assay": "Biodistribution of Gd-LDTA (conjugated with galactose BSA) protein using [111In]- in mature female Sprague-Dawley rat blood after injecting for 24 hour.", "type": "ADME, organism-based", "in_short": "as §2"}, "Rattus norvegicus [14]": {"organism": "Rattus norvegicus", "assay": "Biodistribution of Gd-LDTA (conjugated with galactose BSA) protein using [111In]- in mature female Sprague-Dawley rat kidney after injecting for 1 hour.", "type": "ADME, organism-based", "in_short": "as §2"}, "Rattus norvegicus [15]": {"organism": "Rattus norvegicus", "assay": "Biodistribution of In-LDTA (conjugated with BSA) protein using [111In]- in mature female Sprague-Dawley rat blood after injecting for 4 hour.", "type": "ADME, organism-based", "in_short": "as §1"}, "Rattus norvegicus [16]": {"organism": "Rattus norvegicus", "assay": "Biodistribution of Gd-LDTA (conjugated with mannose BSA) protein using [111In]- in mature female Sprague-Dawley rat kidney after injecting for 96 hour.", "type": "ADME, organism-based"}, "Rattus norvegicus [17]": {"organism": "Rattus norvegicus", "assay": "Biodistribution of Gd-LDTA (conjugated with mannose BSA) protein using [111In]- in mature female Sprague-Dawley rat bone after injecting for 1 hour.", "type": "ADME, organism-based, Bone element", "in_short": "as §2"}, "Rattus norvegicus [18]": {"organism": "Rattus norvegicus", "assay": "Biodistribution of Gd-DTA (conjugated with BSA)protein using [111In]- in mature female Sprague-Dawley rat liver after injecting for 24 hour.", "type": "ADME, organism-based", "in_short": "as §2"}, "Rattus norvegicus [19]": {"organism": "Rattus norvegicus", "assay": "Biodistribution of Gd-DTA (conjugated with BSA)protein using [111In]- in mature female Sprague-Dawley rat kidney after injecting for 96 hour.", "type": "ADME, organism-based"}, "Rattus norvegicus [20]": {"organism": "Rattus norvegicus", "assay": "Biodistribution of Gd-LDTA (conjugated with mannose BSA) protein using [111In]- in mature female Sprague-Dawley rat liver after injecting for 48 hour.", "type": "ADME, organism-based"}, "Rattus norvegicus [21]": {"organism": "Rattus norvegicus", "assay": "Biodistribution of In-LDTA (conjugated with mannoseBSA) protein using [111In]- in mature female Sprague-Dawley rat colon after injecting for 48 hour.", "type": "ADME, organism-based", "in_short": "as §1"}, "Rattus norvegicus [22]": {"organism": "Rattus norvegicus", "assay": "Biodistribution of In-LDTA (conjugated with galactose BSA)protein using [111In]- in mature female Sprague-Dawley rat kidney after injecting for 4 hour.", "type": "ADME, organism-based", "in_short": "as §1"}, "Rattus norvegicus [23]": {"organism": "Rattus norvegicus", "assay": "Biodistribution of Gd-LDTA (conjugated with galactose BSA) protein using [111In]- in mature female Sprague-Dawley rat bone after injecting for 48 hour.", "type": "ADME, organism-based, Bone element", "in_short": "as §2"}, "Rattus norvegicus [24]": {"organism": "Rattus norvegicus", "assay": "Biodistribution of Gd-LDTA (conjugated with mannose BSA) protein using [111In]- in mature female Sprague-Dawley rat bone after injecting for 4 hour.", "type": "ADME, organism-based, Bone element", "in_short": "as §2"}, "Rattus norvegicus [25]": {"organism": "Rattus norvegicus", "assay": "Biodistribution of In-LDTA (conjugated with galactose BSA)protein using [111In]- in mature female Sprague-Dawley rat kidney after injecting for 48 hour.", "type": "ADME, organism-based", "in_short": "as §1"}, "Rattus norvegicus [26]": {"organism": "Rattus norvegicus", "assay": "Biodistribution of In-LDTA (conjugated with galactose BSA)protein using [111In]- in mature female Sprague-Dawley rat colon after injecting for 1 hour.", "type": "ADME, organism-based", "in_short": "as §1"}, "Rattus norvegicus [27]": {"organism": "Rattus norvegicus", "assay": "Biodistribution of In-LDTA (conjugated with BSA) protein using [111In]- in mature female Sprague-Dawley rat blood after injecting for 48 hour.", "type": "ADME, organism-based", "in_short": "as §1"}, "Rattus norvegicus [28]": {"organism": "Rattus norvegicus", "assay": "Biodistribution of In-LDTA (conjugated with mannoseBSA)protein using [111In]- in mature female Sprague-Dawley rat blood after injecting for 1 hour.", "type": "ADME, organism-based", "in_short": "as §1"}, "Rattus norvegicus [29]": {"organism": "Rattus norvegicus", "assay": "Biodistribution of In-LDTA protein using [111In]- in mature female Sprague-Dawley rat blood after injecting for 1 hour.", "type": "ADME, organism-based", "in_short": "as §1"}, "Rattus norvegicus [30]": {"organism": "Rattus norvegicus", "assay": "Biodistribution of In-LDTA (conjugated with mannoseBSA)protein using [111In]- in mature female Sprague-Dawley rat blood after injecting for 24 hour.", "type": "ADME, organism-based", "in_short": "as §1"}, "Rattus norvegicus [31]": {"organism": "Rattus norvegicus", "assay": "Biodistribution of Gd-LDTA (conjugated with galactose BSA) protein using [111In]- in mature female Sprague-Dawley rat bone marrow after injecting for 48 hour.", "type": "ADME, organism-based"}, "Rattus norvegicus [32]": {"organism": "Rattus norvegicus", "assay": "Biodistribution of In-LDTA (conjugated with mannoseBSA) protein using [111In]- in mature female Sprague-Dawley rat bone after injecting for 24 hour.", "type": "ADME, organism-based, Bone element", "in_short": "as §1"}, "Rattus norvegicus [33]": {"organism": "Rattus norvegicus", "assay": "Biodistribution of In-LDTA (conjugated with BSA) protein using [111In]- in mature female Sprague-Dawley rat bone after injecting for 48 hour.", "type": "ADME, organism-based, Bone element", "in_short": "as §1"}, "Rattus norvegicus [34]": {"organism": "Rattus norvegicus", "assay": "Biodistribution of Gd-DTA (conjugated with BSA) protein using [111In]- in mature female Sprague-Dawley rat colon after injecting for 48 hour.", "type": "ADME, organism-based", "in_short": "as §2"}, "Rattus norvegicus [35]": {"organism": "Rattus norvegicus", "assay": "Biodistribution of Gd-DTA (conjugated with BSA)protein using [153Gd]- in mature female Sprague-Dawley rat bone marrow after injecting for 24 hour."}, "Rattus norvegicus [36]": {"organism": "Rattus norvegicus", "assay": "Biodistribution of Gd-LDTA (conjugated with galactose BSA) protein using [111In]- in mature female Sprague-Dawley rat bone after injecting for 96 hour.", "type": "ADME, organism-based, Bone element"}}, "data": [{"smiles": "Nc1ccc(CC(C(=O)O)N(CCN(CC(=O)O)CC(=O)O)CCN(CC(=O)O)CC(=O)O)cc1", "note": "(stereo unspecified)", "values": [{"measurement": "ID/organ", "setting": "Rattus norvegicus [1]", "value": 0.227, "unit": "%"}, {"measurement": "ID/organ", "setting": "Rattus norvegicus [2]", "value": 1.19, "unit": "%"}, {"measurement": "ID/organ", "setting": "Rattus norvegicus [3]", "value": 0.0267, "unit": "%"}, {"measurement": "ID/organ", "setting": "Rattus norvegicus [4]", "value": 61, "unit": "%"}, {"measurement": "ID/organ", "setting": "Rattus norvegicus [5]", "value": 0.418, "unit": "%"}, {"measurement": "ID/organ", "setting": "Rattus norvegicus [6]", "value": 0.207, "unit": "%"}, {"measurement": "ID/organ", "setting": "Rattus norvegicus [7]", "value": 2.46, "unit": "%"}, {"measurement": "ID/organ", "setting": "Rattus norvegicus [8]", "value": 0.105, "unit": "%"}, {"measurement": "ID/organ", "setting": "Rattus norvegicus [9]", "value": 5.52, "unit": "%"}, {"measurement": "ID/organ", "setting": "Rattus norvegicus [10]", "value": 86.1, "unit": "%"}, {"measurement": "ID/organ", "setting": "Rattus norvegicus [11]", "value": 22.3, "unit": "%"}, {"measurement": "ID/organ", "setting": "Rattus norvegicus [12]", "value": 1.77, "unit": "%"}, {"measurement": "ID/organ", "setting": "Rattus norvegicus [13]", "value": 0.02, "unit": "%"}, {"measurement": "ID/organ", "setting": "Rattus norvegicus [14]", "value": 0.114, "unit": "%"}, {"measurement": "ID/organ", "setting": "Rattus norvegicus [15]", "value": 53.8, "unit": "%"}, {"measurement": "ID/organ", "setting": "Rattus norvegicus [16]", "value": 0.405, "unit": "%"}, {"measurement": "ID/organ", "setting": "Rattus norvegicus [17]", "value": 15.6, "unit": "%"}, {"measurement": "ID/organ", "setting": "Rattus norvegicus [18]", "value": 20, "unit": "%"}, {"measurement": "ID/organ", "setting": "Rattus norvegicus [19]", "value": 2.73, "unit": "%"}, {"measurement": "ID/organ", "setting": "Rattus norvegicus [20]", "value": 35, "unit": "%"}, {"measurement": "ID/organ", "setting": "Rattus norvegicus [21]", "value": 0.542, "unit": "%"}, {"measurement": "ID/organ", "setting": "Rattus norvegicus [22]", "value": 0.0688, "unit": "%"}, {"measurement": "ID/organ", "setting": "Rattus norvegicus [23]", "value": 8.7, "unit": "%"}, {"measurement": "ID/organ", "setting": "Rattus norvegicus [24]", "value": 16.4, "unit": "%"}, {"measurement": "ID/organ", "setting": "Rattus norvegicus [25]", "value": 0.14, "unit": "%"}, {"measurement": "ID/organ", "setting": "Rattus norvegicus [26]", "value": 0.0098, "unit": "%"}, {"measurement": "ID/organ", "setting": "Rattus norvegicus [27]", "value": 3.33, "unit": "%"}, {"measurement": "ID/organ", "setting": "Rattus norvegicus [28]", "value": 0.255, "unit": "%"}, {"measurement": "ID/organ", "setting": "Rattus norvegicus [29]", "value": 61.3, "unit": "%"}, {"measurement": "ID/organ", "setting": "Rattus norvegicus [30]", "value": 0.129, "unit": "%"}, {"measurement": "ID/organ", "setting": "Rattus norvegicus [31]", "value": 0.061, "unit": "%"}, {"measurement": "ID/organ", "setting": "Rattus norvegicus [32]", "value": 8.9, "unit": "%"}, {"measurement": "ID/organ", "setting": "Rattus norvegicus [33]", "value": 25.9, "unit": "%"}, {"measurement": "ID/organ", "setting": "Rattus norvegicus [34]", "value": 2.37, "unit": "%"}, {"measurement": "ID/organ", "setting": "Rattus norvegicus [35]", "value": 3.07, "unit": "%"}, {"measurement": "ID/organ", "setting": "Rattus norvegicus [36]", "value": 9.55, "unit": "%"}]}]}
